Measurements: ChEMBL document CHEMBL1144528, “Synthesis of 8-thiabicyclo[3.2.1]octanes and their binding affinity for the dopamine and serotonin transporters” (Bioorg Med Chem, 2007)

Assays:
[1] = species: Macaca mulatta; test: Selectivity for rhesus monkey DAT over rhesus monkey SERT
Outline: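 Ratio of SERT IC50 ([3H]citalopram binding) to DAT IC50 ([3H]WIN35,428 binding), both measured in monkey caudate-putamen membranes.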

[2] = biological target: Sodium-dependent serotonin transporter (Macaca mulatta, UniProt Q9MYX0); test: Displacement of [3H]citalopram from SERT in rhesus monkey caudate-putamen; type: tissue-based
Sodium-dependent serotonin transporter, sequence (Q9MYX0 whole entry): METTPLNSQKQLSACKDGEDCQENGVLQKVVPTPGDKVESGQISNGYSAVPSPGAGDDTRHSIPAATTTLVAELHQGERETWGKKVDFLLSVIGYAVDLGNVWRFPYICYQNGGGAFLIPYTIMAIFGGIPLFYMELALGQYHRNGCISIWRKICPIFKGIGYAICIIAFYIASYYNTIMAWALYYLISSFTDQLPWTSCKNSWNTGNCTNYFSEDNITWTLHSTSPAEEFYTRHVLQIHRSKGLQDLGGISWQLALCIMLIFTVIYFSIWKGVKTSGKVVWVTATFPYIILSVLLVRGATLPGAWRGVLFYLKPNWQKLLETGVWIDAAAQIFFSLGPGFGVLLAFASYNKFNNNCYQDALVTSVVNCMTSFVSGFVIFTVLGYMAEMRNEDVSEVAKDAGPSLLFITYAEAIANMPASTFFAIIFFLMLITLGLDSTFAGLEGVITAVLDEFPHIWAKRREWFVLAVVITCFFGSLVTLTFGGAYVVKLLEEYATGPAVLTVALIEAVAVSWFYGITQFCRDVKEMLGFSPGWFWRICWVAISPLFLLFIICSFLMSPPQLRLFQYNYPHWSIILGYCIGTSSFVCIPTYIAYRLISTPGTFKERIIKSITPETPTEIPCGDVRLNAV
Outline: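 Caudate-putamen membranes from rhesus or cynomolgus monkey (4 mg original wet weight/mL) in 50 mM Tris·HCl pH 7.4 with 100 mM NaCl. Incubated with 1 nM [3H]citalopram and a range of test drug concentrations for 2 h at 0-4 °C. Filtered over glass fibre filters pre-soaked in 0.1% polyethyleneimine, then scintillation counted. IC50 is the mean of ≥2 independent experiments in different brains, each in triplicate.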

[3] = biological target: Transporter (Macaca mulatta, UniProt Q7JHP9); test: Displacement of [3H]WIN-35428 from DAT in rhesus monkey caudate-putamen; type: tissue-based
Transporter, sequence (Q7JHP9 whole entry): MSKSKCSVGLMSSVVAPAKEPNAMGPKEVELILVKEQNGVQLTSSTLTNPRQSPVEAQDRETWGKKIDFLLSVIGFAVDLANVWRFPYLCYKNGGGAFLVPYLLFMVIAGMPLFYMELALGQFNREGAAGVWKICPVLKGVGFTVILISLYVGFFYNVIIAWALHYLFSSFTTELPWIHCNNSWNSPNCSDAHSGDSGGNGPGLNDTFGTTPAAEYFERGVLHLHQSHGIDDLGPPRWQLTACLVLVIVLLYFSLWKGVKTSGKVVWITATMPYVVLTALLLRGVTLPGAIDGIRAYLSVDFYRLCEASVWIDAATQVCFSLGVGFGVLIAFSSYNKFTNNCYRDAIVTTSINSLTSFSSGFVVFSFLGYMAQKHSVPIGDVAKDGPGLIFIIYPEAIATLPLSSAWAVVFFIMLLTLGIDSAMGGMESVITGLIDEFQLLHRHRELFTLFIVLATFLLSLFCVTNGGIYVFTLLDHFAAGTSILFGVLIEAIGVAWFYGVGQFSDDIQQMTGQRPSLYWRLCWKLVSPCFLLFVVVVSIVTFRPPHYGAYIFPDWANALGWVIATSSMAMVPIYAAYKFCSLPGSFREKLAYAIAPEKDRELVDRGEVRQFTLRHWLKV
Outline: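 Rhesus or cynomolgus caudate-putamen membranes (4 mg original wet weight/mL) in 50 mM Tris·HCl pH 7.4, 100 mM NaCl. Incubated 2 h at 0-4 °C with 0.3 nM [3H]WIN35,428 and a range of drug concentrations. Filtered on 0.1% BSA-soaked glass fibre filters and scintillation counted. Nonspecific binding defined with 30 μM (-)-cocaine. IC50 is the mean of ≥2 experiments in different brains, each in triplicate.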

| SMILES | Ratio IC50 [1] | IC50 [2] [nM] | IC50 [3] [nM] |
| --- | --- | --- | --- |
| COC(=O)[C@@H]1C2CCC(C[C@@H]1c1ccc(F)c(F)c1)S2 (stereo partly drawn) | 7 | 235 | 32 |
| COC(=O)C1=C(c2ccc(Cl)c(Cl)c2)CC2CC[C@@H]1S2 | 800 | 4000 | 5 |
| COC(=O)[C@@H]1C2CCC(C[C@H]1c1ccc(Br)cc1)S2 (stereo partly drawn) | 57 | 342 | 6 |
| COC(=O)[C@@H]1C2CCC(C[C@H]1c1ccc(F)c(F)c1)S2 (stereo partly drawn) | 88 | 1000 | 11.3 |
| COC(=O)[C@H]1[C@@H](c2ccc(Cl)c(Cl)c2)CC2CC[C@H]1O2 | 1.4 | 4.7 | 3.3 |
| COC(=O)[C@@H]1[C@H]2CCC(C[C@H]1c1ccc(Cl)c(Cl)c1)O2 | 13 | 31 | 2.3 |
| COC(=O)C1=C(c2ccc(Cl)c(Cl)c2)CC2CC[C@@H]1N2C | 4 | 1900 | 490 |
| COC(=O)[C@@H]1C2CCC(C[C@H]1c1ccc3ccccc3c1)S2 (stereo partly drawn) | 4.5 | 36 | 8 |
| COC(=O)[C@@H]1[C@@H]2CCC(C[C@H]1c1ccc(Cl)c(Cl)c1)O2 | 51 | 2860 | 56 |
| COC(=O)C1=C(c2ccc(Cl)c(Cl)c2)CC2CC[C@H]1N2C | 723 | 867 | 1.2 |
| COC(=O)[C@@H]1C2CCC(C[C@H]1c1ccc(F)c(Cl)c1)S2 (stereo partly drawn) | 68 | 480 | 7.1 |
| COC(=O)C1=C(c2ccccc2)CC2CCC1[S+]2[O-] (stereo not drawn) | > 1.6 | > 10000 | 6000 |
| COC(=O)[C@@H]1C2CCC(C[C@@H]1c1ccc(Br)cc1)S2 (stereo partly drawn) | 2.3 | 14 | 6 |
| COC(=O)[C@@H]1C2CCC(C[C@@H]1c1ccc(F)cc1)S2 (stereo partly drawn) | 13 | 494 | 38 |
| COC(=O)[C@@H]1C2CCC(C[C@@H]1c1ccc(Cl)c(F)c1)[S+]2[O-] (stereo partly drawn) | > 286 | > 4000 | 14 |
| COC(=O)[C@H]1[C@@H](c2ccc(Cl)c(Cl)c2)CC2CC[C@H]1S2 | 1.5 | 3 | 2 |
| COC(=O)[C@@H]1[C@H]2[C@H](O)CC(C[C@@H]1c1ccc(Cl)c(Cl)c1)N2C | 50 | 15 | 0.3 |
| COC(=O)[C@@H]1C2CCC(C[C@H]1c1ccccc1)S2 (stereo partly drawn) | > 57 | > 8000 | 140 |
| COC(=O)C1=C(c2ccc(Cl)c(Cl)c2)CC2C[C@@H](O)[C@@H]1N2C | – | 1590 | 265 |
| COC(=O)[C@@H]1C2CCC(C[C@H]1c1ccc(Cl)c(Cl)c1)[S+]2[O-] (stereo partly drawn) | > 346 | > 3000 | 7.8 |
| COC(=O)[C@@H]1C2CCC(C[C@H]1c1ccc(Cl)c(F)c1)[S+]2[O-] (stereo partly drawn) | > 824 | > 14000 | 17 |
| COC(=O)[C@@H]1[C@H]2CCC(C[C@H]1c1ccc(Cl)c(Cl)c1)N2C | 68 | 27 | 0.4 |

| SMILES | Ratio IC50 [1] | IC50 [2] [nM] | IC50 [3] [nM] |
| --- | --- | --- | --- |
| COC(=O)[C@@H]1C2CCC(C[C@H]1c1ccc(Cl)c(Cl)c1)O2 (stereo partly drawn) | 21 | 64.5 | 3.1 |
| COC(=O)[C@@H]1[C@@H]2[C@H](O)CC(C[C@H]1c1ccc(Cl)c(Cl)c1)N2C | 11 | 5300 | 482 |
| COC(=O)C1=C(c2ccc(Cl)c(Cl)c2)CC2CCC1C2 (stereo not drawn) | 727 | 5160 | 7.1 |
| COC(=O)[C@H]1[C@@H](c2ccc(Cl)c(Cl)c2)CC2CC[C@H]1N2C | 2.2 | 2.5 | 1.1 |
| COC(=O)C1=C(c2ccc(Cl)c(Cl)c2)CC2CCC1S2 (stereo not drawn) | > 800 | > 3000 | 4.5 |
| COC(=O)[C@@H]1C2CCC(C[C@@H]1c1ccc(Cl)c(Cl)c1)O2 (stereo partly drawn) | 2 | 6.5 | 3.3 |
| COC(=O)C1=C(c2ccc(Cl)c(Cl)c2)CC2CCC1O2 (stereo not drawn) | 600 | 6000 | 10 |
| COC(=O)[C@@H]1C2CCC(C[C@H]1c1ccc(F)c(Cl)c1)[S+]2[O-] (stereo partly drawn) | > 1350 | > 31000 | 23 |
| COC(=O)[C@@H]1C2CCC(C2)C[C@H]1c1ccc(Cl)c(Cl)c1 (stereo partly drawn) | 13 | 166 | 13 |
| COC(=O)[C@@H]1C2CCC(C[C@H]1c1ccc(Cl)cc1)S2 (stereo partly drawn) | > 91 | 1000 | 11 |
| COC(=O)[C@@H]1[C@H]2CCC(C[C@H]1c1ccc(Cl)c(Cl)c1)S2 | 8 | 39 | 4.9 |
| COC(=O)C1=C(c2ccc(F)cc2)CC2CCC1S2 (stereo not drawn) | > 127 | > 30000 | 220 |
| COC(=O)[C@@H]1[C@@H]2CCC(C[C@@H]1c1ccc(Cl)c(Cl)c1)O2 | 1.2 | 58 | 47 |
| COC(=O)[C@@H]1C2CCC(C[C@@H]1c1ccc(Cl)cc1)S2 (stereo partly drawn) | 3.4 | 33 | 9.6 |
| COC(=O)[C@@H]1C2CCC(C[C@@H]1c1ccc(F)c(Cl)c1)S2 (stereo partly drawn) | 55 | 370 | 6.7 |
| COC(=O)[C@@H]1C2CCC(C[C@@H]1c1ccc(Cl)c(Cl)c1)S2 (stereo partly drawn) | 1.5 | 8 | 5.7 |
| COC(=O)[C@@H]1[C@@H]2CCC(C[C@H]1c1ccc(Cl)c(Cl)c1)S2 | 14 | 139 | 10 |
| COC(=O)[C@@H]1C2CCC(C[C@H]1c1ccc(I)cc1)S2 (stereo partly drawn) | 8 | 70 | 9 |
| COC(=O)[C@@H]1C2CCC(C[C@H]1c1ccc(F)cc1)S2 (stereo partly drawn) | > 186 | > 11000 | 59 |
| COC(=O)C1=C(c2ccc(Br)cc2)CC2CCC1S2 (stereo not drawn) | > 2750 | > 25000 | 9.1 |
| COC(=O)[C@@H]1C2CCC(C[C@H]1c1ccc(F)c(F)c1)[S+]2[O-] (stereo partly drawn) | > 775 | > 69000 | 89 |
| COC(=O)C1=C(c2ccc(Cl)c(F)c2)CC2CCC1S2 (stereo not drawn) | > 5000 | > 50000 | 10 |

| SMILES | Ratio IC50 [1] | IC50 [2] [nM] | IC50 [3] [nM] |
| --- | --- | --- | --- |
| COC(=O)C1=C(c2ccc(Cl)c(Cl)c2)CC2CC[C@H]1S2 | 1040 | 2600 | 2.5 |
| COC(=O)C1=C(c2ccc3ccccc3c2)CC2CCC1S2 (stereo not drawn) | > 163 | > 1000 | 8 |
| COC(=O)[C@@H]1[C@@H]2CCC(C[C@@H]1c1ccc(Cl)c(Cl)c1)S2 | 4 | 90 | 22 |
| COC(=O)[C@@H]1[C@H]2[C@H](O)CC(C[C@H]1c1ccc(Cl)c(Cl)c1)N2C | 1610 | 1220 | 0.76 |
| COC(=O)[C@@H]1C2CCC(C[C@@H]1c1ccccc1)S2 (stereo partly drawn) | > 29 | > 3000 | 117 |
| COC(=O)C1=C(c2ccc(F)c(Cl)c2)CC2CCC1S2 (stereo not drawn) | > 789 | > 6000 | 7.6 |
| COC(=O)C1=C(c2ccc(Cl)c(Cl)c2)CC2CC[C@@H]1O2 | 805 | 46700 | 58 |
| COC(=O)C1=C(c2ccccc2)CC2CCC1S2 (stereo not drawn) | > 11 | > 10000 | 910 |
| COC(=O)C1=C(c2ccc(Cl)c(Cl)c2)CC2C[C@@H](O)[C@H]1N2C | – | 5370 | 7.4 |
| COC(=O)[C@@H]1C2CCC(C[C@H]1c1ccc(Cl)c(F)c1)S2 (stereo partly drawn) | 100 | 702 | 7 |
| COC(=O)C1=C(c2ccc(Cl)cc2)CC2CCC1S2 (stereo not drawn) | > 770 | > 10000 | 13 |
| COC(=O)[C@@H]1C2CCC(C[C@H]1c1ccc(Br)cc1)[S+]2[O-] (stereo partly drawn) | > 1710 | > 24000 | 14 |
| COC(=O)[C@@H]1C2CCC(C2)C[C@@H]1c1ccc(Cl)c(Cl)c1 (stereo partly drawn) | 3.4 | 33 | 9.6 |
| COC(=O)C1=C(c2ccc(I)cc2)CC2CCC1S2 (stereo not drawn) | > 1300 | > 8000 | 6.7 |
| COC(=O)[C@@H]1[C@@H]2[C@H](O)CC(C[C@@H]1c1ccc(Cl)c(Cl)c1)N2C | 0.05 | 139 | 2690 |
| COC(=O)[C@@H]1C2CCC(C[C@@H]1c1ccc(Cl)c(Cl)c1)[S+]2[O-] (stereo partly drawn) | 23 | 120 | 5.3 |
| COC(=O)[C@@H]1C2CCC(C[C@@H]1c1ccc(I)cc1)S2 (stereo partly drawn) | 0.7 | 10 | 14 |
| COC(=O)[C@@H]1C2CCC(C[C@H]1c1ccc(Cl)c(Cl)c1)S2 (stereo partly drawn) | 14 | 99 | 6.9 |
| COC(=O)C1=C(c2ccc(Cl)c(Cl)c2)CC2CC[C@H]1O2 | 460 | 2120 | 4.6 |
| COC(=O)[C@@H]1C2CCC(C[C@H]1c1ccccc1)[S+]2[O-] (stereo partly drawn) | 100 | 100000 | 1000 |
| COC(=O)[C@@H]1C2CCC(C[C@@H]1c1ccc3ccccc3c1)S2 (stereo partly drawn) | 0.8 | 13 | 16 |
